Data on 18 molecules can be found in ChEMBL document CHEMBL1129668 (J Med Chem, 1996).

Test [1] has as its target Sodium-dependent serotonin transporter (Rattus norvegicus, UniProt P31652). The test is described as follows: In vitro binding affinity towards serotonin transporter in rat cerebral cortical homogenates by [3H]paroxetine displacement.
Test [2] addresses Monoamine transporters; serotonin & dopamine (Rattus norvegicus) (UniProt P31652+P23977). The test is described as follows: Selectivity for Dopamine and Serotonin transporters. The class given is protein assay.
Test [3] concerns the target Sodium-dependent dopamine transporter (Rattus norvegicus, UniProt P23977). The test is described as follows: In vitro binding affinity towards dopamine transporter in rat striatal membranes by […] displacement. It is filed as cell membranes, Striatum, Membrane. In outline: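 Crude membranes of rat corpus striatum in Tris-citrate buffer (pH 7.4) with Na+ and Mg2+ (4 mM). Six concentrations, duplicate; computer-fit IC50 converted to Ki via Cheng–Prusoff relation using radioligand K_d.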

Test [4] concerns the target Monoamine transporters; Norepininephrine & dopamine (Rattus norvegicus) (UniProt P23977+Q9WTR4). The test is described as follows: Selectivity for Dopamine and Norepinephrine transporters. The class given is protein assay.
Test [5] has as its target Norepinephrine transporter (Rattus norvegicus, UniProt Q9WTR4). The test is described as follows: In vitro binding affinity towards Norepinephrine transporter rat cerebral cortical homogenates by [3H]nisoxetine displacement. In short, it runs like this:
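Crude membrane fraction of rat frontoparietal cerebral cortex in 50 mM Tris-HCl (pH 7.4) with Na+, K+ (5 mM). Typically six concentrations in duplicate; curves computer-fit for IC50, converted to Ki = IC50/(1 + [L]/K_d).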

Where only a bound is given, the exact number is not on record here.

Sequence of Sodium-dependent dopamine transporter (P23977 whole entry): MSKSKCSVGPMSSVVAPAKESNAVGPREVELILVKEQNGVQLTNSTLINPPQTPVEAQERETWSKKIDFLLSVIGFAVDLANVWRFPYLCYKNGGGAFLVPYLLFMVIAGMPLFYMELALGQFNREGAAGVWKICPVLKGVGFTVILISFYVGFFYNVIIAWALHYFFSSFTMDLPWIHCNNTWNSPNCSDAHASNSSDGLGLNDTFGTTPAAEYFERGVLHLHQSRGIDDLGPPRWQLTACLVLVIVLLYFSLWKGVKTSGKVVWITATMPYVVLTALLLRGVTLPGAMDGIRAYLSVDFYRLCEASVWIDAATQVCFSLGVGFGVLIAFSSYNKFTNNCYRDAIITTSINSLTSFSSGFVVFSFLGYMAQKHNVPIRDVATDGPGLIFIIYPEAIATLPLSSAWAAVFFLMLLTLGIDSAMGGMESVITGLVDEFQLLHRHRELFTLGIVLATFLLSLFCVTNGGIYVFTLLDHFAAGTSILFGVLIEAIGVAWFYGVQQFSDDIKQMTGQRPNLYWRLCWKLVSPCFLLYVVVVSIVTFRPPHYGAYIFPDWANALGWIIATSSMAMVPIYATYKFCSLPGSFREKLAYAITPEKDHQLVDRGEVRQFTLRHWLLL
Sequence of Monoamine transporters; serotonin & dopamine (Rattus norvegicus) (P23977 whole entry, looked up): as the sequence (P23977 whole entry) above
Sequence of Monoamine transporters; serotonin & dopamine (Rattus norvegicus) (P31652 whole entry, looked up): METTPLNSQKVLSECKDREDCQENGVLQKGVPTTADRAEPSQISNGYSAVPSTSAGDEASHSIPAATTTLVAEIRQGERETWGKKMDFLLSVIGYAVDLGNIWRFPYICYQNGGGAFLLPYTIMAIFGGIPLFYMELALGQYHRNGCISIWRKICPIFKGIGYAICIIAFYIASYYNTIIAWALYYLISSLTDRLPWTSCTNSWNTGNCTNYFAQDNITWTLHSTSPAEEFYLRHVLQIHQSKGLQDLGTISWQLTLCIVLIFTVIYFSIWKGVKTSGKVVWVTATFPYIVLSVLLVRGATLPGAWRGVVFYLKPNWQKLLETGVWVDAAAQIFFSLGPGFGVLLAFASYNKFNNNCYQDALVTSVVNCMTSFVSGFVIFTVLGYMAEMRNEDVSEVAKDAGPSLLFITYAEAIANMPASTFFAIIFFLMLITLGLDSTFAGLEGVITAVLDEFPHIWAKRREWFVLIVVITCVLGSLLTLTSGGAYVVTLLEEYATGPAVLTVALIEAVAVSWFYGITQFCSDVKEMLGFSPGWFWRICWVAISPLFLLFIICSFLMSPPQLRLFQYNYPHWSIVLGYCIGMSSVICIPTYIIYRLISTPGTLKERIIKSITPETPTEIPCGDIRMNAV
Sequence of Sodium-dependent serotonin transporter (P31652 whole entry): as the sequence (P31652 whole entry, looked up) above
Sequence of Norepinephrine transporter (Q9WTR4 whole entry): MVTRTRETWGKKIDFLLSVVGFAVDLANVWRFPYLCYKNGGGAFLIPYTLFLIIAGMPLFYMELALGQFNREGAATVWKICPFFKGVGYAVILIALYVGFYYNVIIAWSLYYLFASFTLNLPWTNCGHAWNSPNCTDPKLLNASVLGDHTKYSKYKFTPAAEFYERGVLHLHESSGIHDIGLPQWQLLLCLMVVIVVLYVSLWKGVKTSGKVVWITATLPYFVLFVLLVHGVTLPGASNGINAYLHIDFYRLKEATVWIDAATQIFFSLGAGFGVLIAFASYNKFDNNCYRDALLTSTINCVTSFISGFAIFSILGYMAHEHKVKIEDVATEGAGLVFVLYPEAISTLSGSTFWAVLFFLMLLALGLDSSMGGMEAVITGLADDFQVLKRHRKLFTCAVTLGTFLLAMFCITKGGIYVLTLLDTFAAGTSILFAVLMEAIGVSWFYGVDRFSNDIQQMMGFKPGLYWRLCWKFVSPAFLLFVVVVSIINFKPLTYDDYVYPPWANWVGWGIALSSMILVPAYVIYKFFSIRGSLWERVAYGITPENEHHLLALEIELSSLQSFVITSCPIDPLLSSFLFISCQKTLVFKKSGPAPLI

With `COC(=O)C1C(c2ccc(I)cc2)CC2CCC1N2CCF` (stereo unspecified), the Ki (in general, a measure of affinity in units of concentration, obtained from inhibition or displacement) in test [1] turned out to be 0.14 nM; in test [3], 4 nM; in test [5], 93 nM. The Selectivity in test [2] is 0.035; in test [4] it was 23.2.

In the case of `COC(=O)C1C(c2ccc(I)cc2)CC2CCC1N2C` (stereo unspecified), the Selectivity in test [2] was determined as 0.32; in test [4], 2. The values for the Ki in test [3] and in test [5] were 1.4 nM and 2.8 nM, respectively.

Consider `COC(=O)C1C(c2ccc(I)cc2)CC2CCC1N2CCCBr` (stereo unspecified), for which the Ki in test [1] was determined as 0.35 nM; in test [3] it was 2.56 nM; in test [5], 164 nM. In addition, the Selectivity amounted to 0.137 in test [2] and 64.1 in test [4].

On to `COC(=O)[C@@H]1C2CCC(C[C@@H]1c1ccc(I)cc1)N2CCCN1C(=O)c2ccccc2C1=O` (stereo partly specified), for which the Ki is 0.59 nM in test [1], 9.1 nM in test [3] and 73.7 nM in test [5]. Also, the Selectivity in test [2] stood at 0.065; in test [4], 8.1.

As to `COC(=O)[C@@H]1C2CCC(C[C@@H]1c1ccc(I)cc1)N2CC(=O)N(C)C` (stereo partly specified), the Ki in test [1] was found to be 6.4 nM; in test [3], 12.2 nM; in test [5], 522 nM. The Selectivity turned out to be 0.524 in test [2] and 42.8 in test [4].

Regarding `COC(=O)C1C(c2ccc(I)cc2)CC2CCC1N2CC(F)F` (stereo unspecified), the inhibition constant Ki in test [1] is 9.6 nM; in test [3], 15.1 nM; in test [5], above 5000 nM. Besides, the values for the Selectivity in test [2] and in test [4] were 0.636 and above 330, respectively.

Consider `COC(=O)C1C(c2ccc(I)cc2)CC2CCC1N2CCCF` (stereo unspecified), for which the inhibitory constant (Ki) worked out at 0.11 nM in test [1], 3.5 nM in test [3] and 63 nM in test [5]. The Selectivity in test [2] is 0.032; in test [4], 18.

For the molecule `COC(=O)C1C(c2ccc(I)cc2)CC2CCC1N2C(=O)C(C)C` (stereo unspecified), the Ki in test [1] is 102 nM; in test [3] it was 2100 nM; in test [5], above 10000 nM. For the same molecule, the Selectivity is 0.049 in test [2] and above 4.8 in test [4].

On to `COC(=O)[C@H]1[C@@H](c2ccc(F)cc2)C[C@H]2CC[C@H]1N2C`, for which the inhibition constant Ki in test [1] is 181 nM; in test [5] it was 635 nM.

Turning to `COC(=O)C1C(c2ccc(I)cc2)CC2CCC1N2CC1CC1` (stereo unspecified), the results for the inhibitory constant (Ki) in test [1], in test [3] and in test [5] were 1.3 nM, 4.3 nM and 198 nM, respectively. The Selectivity was 0.302 in test [2] and 45.6 in test [4].

Regarding `COC(=O)C1C(c2ccc(I)cc2)CC2CCC1N2CC(OC)OC` (stereo unspecified), the Ki in test [1] worked out at 1.69 nM; in test [3], 6.8 nM; in test [5], 110 nM. For the same molecule, the Selectivity in test [2] came out at 0.249; in test [4] it was 16.2.

`COC(=O)C1C(c2ccc(I)cc2)CC2CCC1N2CCCI` (stereo unspecified): the Ki was 8.84 nM in test [1], 38.9 nM in test [3] and 5000 nM in test [5]. In addition, the values for the Selectivity in test [2] and in test [4] were 0.227 and 129, respectively.

As to `CC(C)OC(=O)C1C(c2ccc(I)cc2)CC2CCC1N2CCF` (stereo unspecified), the Ki in test [1] is 21.7 nM; in test [3], 4.4 nM; in test [5], above 10000 nM. Besides, the Selectivity in test [2] was 4.9; in test [4] it was above 2300.

`CC(C)OC(=O)C1C(c2ccc(I)cc2)CC2CCC1N2CCCF` (stereo unspecified): the Ki in test [1] stood at 48.7 nM; in test [3], 1.2 nM; in test [5], 10000 nM. The Selectivity turned out to be 40.6 in test [2] and 8300 in test [4].

On to `COC(=O)C1C(c2ccc(I)cc2)CC2CCC1N2CCCOS(C)(=O)=O` (stereo unspecified), for which the Ki in test [1] was 17.3 nM; in test [3] it was 36.3 nM; in test [5] it was 5000 nM. In addition, the Selectivity in test [2] was 0.477; in test [4], 138.

Regarding `COC(=O)C1C(c2ccc(I)cc2)CC2CCC1N2CCCO` (stereo unspecified), the Ki in test [1] was found to be 2.5 nM; in test [3], 5.39 nM; in test [5] it was 217 nM. The Selectivity in test [2] came out at 0.463; in test [4], 40.3.

`COC(=O)C1C(c2ccc(I)cc2)CC2CCC1N2CCCCl` (stereo unspecified): the figures for the Ki in test [1], in test [3] and in test [5] were 0.32 nM, 3.1 nM and 96 nM, respectively. Also, the Selectivity in test [2] was determined as 0.1; in test [4], 31.

`COC(=O)CN1C2CCC1C(C(=O)OC)C(c1ccc(I)cc1)C2` (stereo unspecified): the figures for the Ki in test [1], in test [3] and in test [5] were 0.81 nM, 11.9 nM and 29.1 nM, respectively. Also, the Selectivity stood at 0.068 in test [2] and 2.5 in test [4].
